Measured values: ChEMBL document CHEMBL3259780, “3-Substituted-N-(4-hydroxynaphthalen-1-yl)arylsulfonamides as a novel class of selective Mcl-1 inhibitors: structure-based design, synthesis, SAR, and biological evaluation” (J Med Chem, 2014)
Active and inactive are the calls of the source. The rule behind the calls is not given here.

What was measured:
[1] = target: T1, Induced myeloid leukemia cell differentiation protein Mcl-1 (Homo sapiens, UniProt Q07820); test: Binding affinity to His-tagged MCL1 (171 to 327) (unknown origin) expressed in Escherichia coli BL21(DE3) assessed as inhibition of MCL1-N-terminal biotin-labeled BIM BH3 peptide interaction after 30 mins by surface plasmon resonance analysis
[2] = target: T1, Induced myeloid leukemia cell differentiation protein Mcl-1; test: Displacement of Flu-BID/FAM-BID from His-tagged MCL1 (171 to 327) (unknown origin) expressed in Escherichia coli BL21(DE3) after 3 hrs by fluorescence polarization assay
[3] = target: T2, Apoptosis regulator Bcl-2 (Homo sapiens, UniProt P10415); test: Displacement of Flu-BID/FAM-BID from His-tagged BCL2 (1 to 202) (unknown origin) expressed in Escherichia coli BL21(DE3) after 3 hrs by fluorescence polarization assay
[4] = target: T2, Apoptosis regulator Bcl-2; test: Inhibition of BCL2 (unknown origin) overexpressed in E-mu-myc transgenic mouse lymphoma cells assessed as induction of cell death after 15 to 18 hrs by flow cytometric analysis; format: cell-based
In short: (§1)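 Eμ-myc transgenic mouse lymphoma cells retrovirally transduced to overexpress Mcl-1 or Bcl-2, seeded at 0.5 × 10^6 cells/well. Cells were treated at varying concentrations for 15–18 h and stained with violet LIVE/DEAD fixable dead-cell dye. Percent stained (dead) cells was measured by flow cytometry. Means ± SEM from 3–7 independent experiments.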

HL-60 [5] = test: Cytotoxicity against human HL60 cells assessed as intracellular ATP level after 3 days by CellTiterGlo assay; format: functional, cell-based
In short: (§2)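 Cells in RPMI 1640 with 10% FBS, plated at 0.5 × 10^6 cells/well and exposed to a range of compound concentrations for 3 days. Viability is read as intracellular ATP by CellTiter-Glo luminescence. Growth is expressed as percent of DMSO-treated cells, and IC50 is obtained by nonlinear regression.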

MV4-11 = test: Cytotoxicity against human MV4-11 cells assessed as intracellular ATP level after 3 days by CellTiterGlo assay; format: functional, cell-based; in short: as §2
K562 = test: Cytotoxicity against human K562 cells assessed as intracellular ATP level after 3 days by CellTiterGlo assay; format: functional, cell-based; in short: as §2
Bcl-2-like protein 1 = Bcl-2-like protein 1 (Homo sapiens, UniProt Q07817); test: Displacement of Flu-BID/FAM-BID from His-tagged BCLX-L (1 to 209) (unknown origin) expressed in Escherichia coli BL21(DE3) after 3 hrs by fluorescence polarization assay
HL-60 [6] = test: Induction of apoptosis in human HL60 cells after 20 hrs by annexin V-FITC and propidium iodide staining-based flow cytometric analysis; format: functional, cell-based
In short: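 HL-60 cells at 0.5 × 10^6 cells/well were exposed to compounds at several concentrations for 20 h, then washed in PBS and stained with annexin-V FITC plus PI. Flow cytometry was run within 1 h. Annexin+/PI− counts as early apoptosis and double positive as late. Some runs included a 1 h pretreatment with 100 μM Z-VAD-FMK.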

Homo sapiens = species on record: Homo sapiens; test: Selectivity ratio of Ki for His-tagged BCL2 (1 to 202) (unknown origin) to Ki for His-tagged MCL1 (171 to 327) (unknown origin)
In short: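 Buffer 100 mM potassium phosphate pH 7.5 with bovine gamma globulin, azide and 0.01% Triton X-100; 3 h at room temperature. IC50 fitted, then converted to Ki.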

[7] = target: T1, Induced myeloid leukemia cell differentiation protein Mcl-1; test: Inhibition of FITC-labeled MCL1 (unknown origin) after 5 mins by fluorescence polarization assay
[8] = target: Induced myeloid leukemia cell differentiation protein Mcl-1 homolog (Mus musculus) (UniProt P97287); test: Inhibition of MCL1 in wild-type MEF assessed as induction of BAX/BAK-dependent cell death after 15 hrs by propidium iodide staining-based flow cytometric analysis
In short: (§3)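 Wild-type and Bax/Bak double-knockout MEFs were grown in DMEM with 10% FBS, seeded at 0.5 × 10^6 cells/well and allowed to adhere. Cells were exposed to increasing concentrations for 15 h, harvested, washed in PBS and stained with 0.025 mg/mL propidium iodide. PI-positive percentage was measured by flow cytometry. Mean ± SEM, with unpaired t test.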

[9] = target: Induced myeloid leukemia cell differentiation protein Mcl-1 homolog (Mus musculus) (UniProt P97287); test: Inhibition of MCL1 in BAX/BAK double knock out MEF assessed as induction of cell death at 16 uM after 15 hrs by propidium iodide staining-based flow cytometric analysis relative to control; in short: as §3
[10] = target: Induced myeloid leukemia cell differentiation protein Mcl-1 homolog (Mus musculus) (UniProt P97287); test: Inhibition of MCL1 in wild-type MEF assessed as induction of BAX/BAK-dependent cell death at 16 uM after 15 hrs by propidium iodide staining-based flow cytometric analysis relative to control
In short: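 Wild-type and Bax/Bak double-knockout MEFs grown in DMEM with 10% FBS, seeded at 0.5 × 10^6 cells/well and left to adhere. Exposed 15 h to compound, harvested, PBS-washed, stained with 0.025 mg/mL propidium iodide. PI-positive percentage by flow cytometry; significance by unpaired t test.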

HL-60 [11] = test: Induction of apoptosis in human HL60 cells assessed as caspase-3 activation after 20 hrs by DEVD-AFC-based fluorometric assay; format: functional, cell-based
In short: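 HL-60 cells were seeded at 0.5 × 10^6 cells/well and exposed to graded compound concentrations for 20 h. Caspase-3 activity was measured by fluorometric kit assay with DEVD-AFC substrate. Results are expressed as fold change over DMSO-treated cells.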

HL-60 [12] = test: Induction of apoptosis in human HL60 cells assessed as caspase-3 activation at 2.5 uM […] by DEVD-AFC-based fluorometric assay; format: functional, cell-based
[13] = target: T1, Induced myeloid leukemia cell differentiation protein Mcl-1; test: Inhibition of MCL1 (unknown origin) overexpressed in E-mu-myc transgenic mouse lymphoma cells assessed as induction of cell death at 0.1 to 10 uM after 15 to 18 hrs by flow cytometric analysis; format: cell-based; in short: as §1
[14] = target: T2, Apoptosis regulator Bcl-2; conditions: lymphoma, 0.1 to 10 uM

T2 sequence (P10415 whole entry): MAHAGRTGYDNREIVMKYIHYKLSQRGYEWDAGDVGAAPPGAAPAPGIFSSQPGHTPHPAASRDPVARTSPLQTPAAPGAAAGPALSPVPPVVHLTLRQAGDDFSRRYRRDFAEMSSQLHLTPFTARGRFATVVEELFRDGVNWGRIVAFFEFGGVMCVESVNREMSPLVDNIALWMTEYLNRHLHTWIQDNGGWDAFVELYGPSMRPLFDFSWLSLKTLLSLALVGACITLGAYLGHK
Chain of Bcl-2-like protein 1 (Q07817 whole entry): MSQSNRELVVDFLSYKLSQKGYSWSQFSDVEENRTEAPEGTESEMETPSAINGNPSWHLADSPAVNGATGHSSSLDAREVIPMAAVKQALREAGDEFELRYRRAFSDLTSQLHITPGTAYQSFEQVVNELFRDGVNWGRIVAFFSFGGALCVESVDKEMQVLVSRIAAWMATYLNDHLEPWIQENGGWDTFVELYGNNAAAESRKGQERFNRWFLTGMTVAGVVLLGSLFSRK
T1 sequence (Q07820 whole entry): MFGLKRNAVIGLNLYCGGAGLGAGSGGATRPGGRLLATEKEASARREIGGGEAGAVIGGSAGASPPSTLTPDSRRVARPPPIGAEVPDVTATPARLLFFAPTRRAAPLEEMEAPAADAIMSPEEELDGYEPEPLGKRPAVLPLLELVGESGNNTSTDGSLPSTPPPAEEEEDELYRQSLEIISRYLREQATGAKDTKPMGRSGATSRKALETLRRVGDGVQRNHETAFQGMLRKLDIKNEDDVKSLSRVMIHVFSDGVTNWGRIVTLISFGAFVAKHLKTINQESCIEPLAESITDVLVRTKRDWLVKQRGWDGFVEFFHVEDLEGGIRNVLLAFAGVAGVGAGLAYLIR
Chain of Induced myeloid leukemia cell differentiation protein Mcl-1 homolog (Mus musculus) (P97287 whole entry): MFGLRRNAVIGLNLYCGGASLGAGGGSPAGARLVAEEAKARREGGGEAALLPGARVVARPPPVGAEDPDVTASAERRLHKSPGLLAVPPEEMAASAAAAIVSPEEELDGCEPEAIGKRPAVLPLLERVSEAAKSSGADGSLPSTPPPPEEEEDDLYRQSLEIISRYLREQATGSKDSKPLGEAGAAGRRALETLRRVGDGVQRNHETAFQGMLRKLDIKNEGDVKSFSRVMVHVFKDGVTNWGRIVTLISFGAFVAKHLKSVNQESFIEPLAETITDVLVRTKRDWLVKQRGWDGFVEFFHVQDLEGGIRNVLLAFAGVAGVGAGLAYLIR

SMILES | IC50 [1] | Ki [2] | further results
NC(=O)CSc1cc(NS(=O)(=O)c2ccc(Br)cc2)c2ccccc2c1O | 3.87 µM | – | –
COc1c(SCC(N)=O)cc(NS(=O)(=O)c2ccc(Br)cc2)c2ccccc12 | > 100 µM | > 27 µM | –
O=C(O)CSc1cc(NS(=O)(=O)N2CCN(c3ccccc3)CC2)c2ccccc2c1O | 16.2 µM | 2.22 µM | –
O=C(O)CSc1cc(NS(=O)(=O)c2ccc(-c3ccc(Cl)cc3)cc2)c2ccccc2c1O | 0.88 µM | – | Ki [3]: 6.11 µM; inhibition [4]: inactive; Activity (HL-60 [5]): Dose-dependent effect; Activity (MV4-11): Dose-dependent effect; Activity (K562): Dose-dependent effect
O=S(=O)(Nc1cc(CCCO)c(O)c2ccccc12)c1ccc(Br)cc1 | 11 µM | 3.79 µM | –
O=C(O)CSc1cc(NS(=O)(=O)c2ccc(Cl)cc2)c2ccccc2c1O | 2.7 µM | – | –
O=C(O)CSc1cc(NC(=O)c2ccc(Br)cc2)c2ccccc2c1O | 45.1 µM | – | –
O=C(O)CSc1cc(NS(=O)(=O)c2ccccc2-c2ccccc2)c2ccccc2c1O | 9.9 µM | – | Ki [3]: 23.8 µM; Ki (Bcl-2-like protein 1): 48.2 µM
O=C(O)CSc1cc(NS(=O)(=O)c2cc3ccccc3s2)c2ccccc2c1O | 7.5 µM | – | –
CCc1ccc(S(=O)(=O)Nc2cc(SCC(=O)O)c(O)c3ccccc23)cc1 | 8.68 µM | – | –
O=C(O)CSc1cc(CNS(=O)(=O)c2ccccc2)c2ccccc2c1O | 30.2 µM | 64.8 µM | –
O=C(O)CSc1cc(NS(=O)(=O)c2ccc(Br)cc2)c2ccccc2c1O | 2.4 µM | – | Ki [3]: 23.8 µM; Ki (Bcl-2-like protein 1): 33 µM; Activity (HL-60 [5]): Dose-dependent effect; Activity (MV4-11): Dose-dependent effect; Activity (K562): Dose-dependent effect
O=C(O)CSc1cc(NS(=O)(=O)c2cccc(Br)c2)c2ccccc2c1O | 9.68 µM | – | –
O=C(O)CSc1cc(NS(=O)(=O)c2ccccc2)c2ccccc2c1O | 12.6 µM | – | –
COC(=O)CSc1cc(NS(=O)(=O)c2ccc(Br)cc2)c2ccccc2c1O | 14.9 µM | – | Activity (HL-60 [5]): Dose-dependent effect; Activity (MV4-11): Dose-dependent effect; Activity (K562): Dose-dependent effect
O=C(O)CSc1cc(NC(=O)Cc2ccccc2)c2ccccc2c1O | 63.8 µM | 59.4 µM | –
COc1c(CCCCO)cc(NS(=O)(=O)c2ccc(Br)cc2)c2ccccc12 | > 100 µM | > 27 µM | –
O=C(O)CSc1cc(NS(=O)(=O)c2ccc(F)cc2)c2ccccc2c1O | 5.01 µM | – | –
O=C(O)CSc1cc(NS(=O)(=O)c2ccccc2Br)c2ccccc2c1O | 6.18 µM | – | –
COc1c(SCC(=O)O)cc(NS(=O)(=O)c2ccc(-c3ccccc3)cc2)c2ccccc12 | > 100 µM | 20 µM | –
CC(C)(C)c1ccc(S(=O)(=O)Nc2cc(SCC(=O)O)c(O)c3ccccc23)cc1 | 8.73 µM | – | –
O=S(=O)(Nc1ccc(O)c2ccccc12)c1ccccc1 | – | > 27 µM | –

SMILES | IC50 [1] | Ki [2] | further results
COc1c(SCC(=O)O)cc(NS(=O)(=O)c2cccc(-c3ccccc3)c2)c2ccccc12 | 58.4 µM | 24.2 µM | –
CCCCSc1cc(NS(=O)(=O)c2ccc(Br)cc2)c2ccccc2c1O | – | > 27 µM | –
O=S(=O)(Nc1cc(SCc2nnn[nH]2)c(O)c2ccccc12)c1ccc(Oc2ccccc2)cc1 | – | 0.21 µM | Activity (HL-60 [5]): Dose-dependent effect; Activity (MV4-11): Dose-dependent effect; Activity (K562): Dose-dependent effect; Activity (HL-60 [6]): Dose-dependent effect
O=S(=O)(Nc1cc(CCCCO)c(O)c2ccccc12)c1ccc(Br)cc1 | 19.7 µM | – | –
COC(=O)CSc1cc(NS(=O)(=O)c2ccc(Br)cc2)c2ccccc2c1OC | > 100 µM | > 27 µM | inhibition [4]: inactive; Activity (HL-60 [5]): Dose-dependent effect; IC50 (HL-60 [5]; HL-60, 72 h): > 50 µM; Activity (MV4-11): Dose-dependent effect; IC50 (MV4-11; MV4-11, 72 h): > 50 µM; Activity (K562): Dose-dependent effect; IC50 (K562; K562, 72 h): > 50 µM
O=C(O)CSc1cc(NS(=O)(=O)Cc2ccc(Cl)cc2)c2ccccc2c1O | 9.59 µM | – | –
COc1c(I)cc(C=O)c2ccccc12 | – | – | Ki (Bcl-2-like protein 1): > 15 µM; Ratio Ki (Homo sapiens): 16
O=C(O)CSc1cc(NS(=O)(=O)c2ccc(Br)cc2)ccc1O | > 100 µM | 283 µM | –
O=S(=O)(Nc1cc(SCc2nnn[nH]2)c(O)c2ccccc12)c1ccc(Br)cc1 | 1.5 µM | 1.01 µM | Activity (HL-60 [5]): Dose-dependent effect; Activity (MV4-11): Dose-dependent effect; Activity (K562): Dose-dependent effect
COc1ccc(S(=O)(=O)Nc2cc(SCC(=O)O)c(O)c3ccccc23)cc1 | 7.17 µM | 9.31 µM | –
O=C(O)CSc1cc(NS(=O)(=O)c2cccc(-c3ccccc3)c2)c2ccccc2c1O | 2.31 µM | – | Ki [3]: 7.85 µM; Ki (Bcl-2-like protein 1): 15.1 µM; Activity (HL-60 [5]): Dose-dependent effect; Activity (MV4-11): Dose-dependent effect; Activity (K562): Dose-dependent effect
CC(=O)Oc1c(SCC(=O)O)cc(NS(=O)(=O)c2ccc(Br)cc2)c2ccccc12 | 26.8 µM | 34 µM | –
CC(C)c1ccc(S(=O)(=O)Nc2cc(SCC(=O)O)c(O)c3ccccc23)cc1 | 4 µM | – | –
O=C(O)CSc1cc(NS(=O)(=O)c2ccc(-c3ccccc3)cc2)c2ccccc2c1O | 2.03 µM | – | Ki [3]: 8.82 µM; Ki (Bcl-2-like protein 1): 8.05 µM; Activity (HL-60 [5]): Dose-dependent effect; Activity (MV4-11): Dose-dependent effect; Activity (K562): Dose-dependent effect
CS(=O)(=O)Nc1cc(SCC(=O)O)c(O)c2ccccc12 | > 100 µM | 74.9 µM | –
O=C(O)CCSc1cc(NS(=O)(=O)c2ccc3ccccc3c2)c2ccccc2c1O | 5.03 µM | – | –
O=C(O)CSc1cc(NS(=O)(=O)c2ccc(Oc3ccc(F)cc3)cc2)c2ccccc2c1O | 0.9 µM | 0.29 µM | –
Cc1cs/c(=N\C2CCCCC2)n1/N=C/c1ccc(O)c(O)c1O | – | – | IC50 [7]: 4.72 µM; IC50 (Bcl-2-like protein 1): > 50 µM
O=C(O)CSc1cc(NS(=O)(=O)c2ccc(Oc3ccccc3)cc2)c2ccccc2c1O | – | – | Ki [3]: 7.56 µM; Ki (Bcl-2-like protein 1): 10.6 µM; inhibition [8]: Dose-dependent effect; inhibition [9]: 23%; inhibition [10]: 61%; inhibition [4]: inactive; Activity (HL-60 [5]): Dose-dependent effect; Activity (MV4-11): Dose-dependent effect; Activity (K562): Dose-dependent effect; Activity (HL-60 [6]): Dose-dependent effect; Activity (HL-60 [11]): Dose-dependent effect; Activity (HL-60 [12]): Active
CC1(C)CCC(c2ccc(Cl)cc2)=C(CN2CCN(c3ccc(C(=O)NS(=O)(=O)c4ccc(N[C@H](CCN5CCOCC5)CSc5ccccc5)c(S(=O)(=O)C(F)(F)F)c4)cc3)CC2)C1 | – | – | inhibition [13]: inactive; inhibition [14]: Active
O=C(O)CSc1cc(NS(=O)(=O)c2ccc(-c3ccc(F)cc3F)cc2)c2ccccc2c1O | 0.92 µM | 0.24 µM | –
O=C(O)CCSc1cc(NS(=O)(=O)c2cccc3ccccc23)c2ccccc2c1O | 64.9 µM | > 27 µM | –
